Tb MetRS inh – T. brucei MetRS inhibitors, primary screen, biochemical, luminescence | inhibition, % at 11.9 µM | AID 624268, 2012 | 360,000 compounds, 0.4% hits | purified T. brucei MetRS, ATP depletion, Kinase-Glo luminescence | methionyl-tRNA synthetase (Trypanosoma brucei brucei);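 active means inhibition above a per-plate cutoff of the control wells' mean inhibition plus 3 SD, cut at about 5.5% in these data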
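Material: parasite MetRS enzyme / Replication: singlicate, one well per compound / Signal: luminescence of leftover ATP / Schedule: 2 h aminoacylation at 25 °C after 15 min preincubation / Medium: HEPES-MgCl2-KCl buffer plus DTT, spermine, BSA, pyrophosphatase / Doses: 11.9 µM single point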
Lipid droplet – inhibitors of hepatocyte lipid droplet formation, primary screen, imaging, high-throughput imaging, BODIPY stain; AML12 mouse hepatocytes, oleate lipid droplets; inhibition, % at 6.5 µM; 240,000 compounds, 0.4% hits; AID 1656, 2009;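 active means lipid droplet intensity inhibited by at least 50%, with more than 500 cells counted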
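Assay system: AML12 mouse liver cells | Compound: 6.5 µM single-point dosing | Schedule: Overnight exposure | Technique: Fluorescence imaging, 20x objective, two fields per well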
NS3 helicase inh – inhibitors of HCV NS3 helicase, primary screen, biochemical, Cy5 molecular beacon fluorescence; NS3 helicase DNA unwinding; inhibition, % at 10.9 µM; 290,000 compounds, 0.56% hits;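 active means inhibition above the mean of all tested compounds plus 3 SD, set per campaign, cut at about 35% in these data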
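Assay system – hepatitis C virus NS3 helicase domain fragment enzyme · Buffer or medium – MOPS pH 6.5, MgCl2, DTT, Tween20, BSA · Reagent – Cy5/quencher beacon DNA duplex and ATP to start · Compound – single 10.9 µM dose · Timing – 1 h at 25 °C · Technique – Cy5 beacon fluorescence read at start and 1 h · Measure – % inhibition of unwinding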
core dimer inh – inhibitors of HCV core protein dimerization, primary screen, biochemical, TR-FRET, high-throughput; 300,000 compounds, 0.33% hits; AID 1899, 2009; inhibition, % at 5 µM; TR-FRET GST/Flag-core106 dimerization, 1536-well;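 active means inhibition above the mean of all tested compounds plus 3 SD, set per screening campaign, cut at about 45% in these data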
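System: GST-tagged and Flag-tagged HCV core protein residues 1-106 / Input: core106 proteins, GST 13.5 nM and Flag 17 nM / Buffer or medium: KF-containing HEPES buffer, pH 7.45, DTT, CHAPS, BSA / Probe or stimulus: Eu-anti-GST and XL665-anti-Flag labelled anti-tag antibodies / Schedule: 4 h, 22.5 °C incubation / Technique: TR-FRET 671 and 617 nm emission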
Lipid drop inh – hepatocyte lipid droplet accumulation inhibitors, confirmation, imaging, AML12 mouse hepatocytes, single concentration, high-content | 870 compounds, 65% hits | inhibition, % at 5.2 µM | AID 463183, 2010 | shares compounds with Lipid droplet | BODIPY lipid droplet imaging; droplets induced with 100 µM oleic acid;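 active means inhibition of lipid droplet metric at least 50%, with more than 300 cells in each of four replicates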
AML12 tox img – AML12 hepatocyte cytotoxicity, counter-screen for hepatic lipid droplet formation project, imaging, DAPI nuclear morphology imaging. 870 compounds, 3% hits. AID 463200, 2010. shares compounds with Lipid droplet. z-score at 5 µM. AML12 mouse hepatocytes; stronger effect = higher value; cells fed 100 µM oleate overnight; in the data active means z-score above about 6.3;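 further: compound exposure lasted overnight at 37 °C before fixation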
AML12 tox conf – AML12 hepatocyte cytotoxicity, confirmation, cytotoxicity control for hepatic lipid droplet formation project, cell-based, single concentration; shares compounds with Lipid droplet; AML12 mouse hepatocyte viability, ATP luminescence; cells loaded with 100 µM oleic acid; cytotoxicity, % at 50 µM; 530 tested, under 10 active; AID 463219, 2010;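 active means cytotoxicity above 50% in each of four replicates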;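 further: compound exposure lasted overnight at 37 °C before the ATP read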
Of the large screens only hits and unclear results are named; the others gave an inactive call (follow-up assays come after a bar, where shown). This is a sample that favours compounds with a hit; in the whole collection about 1.3% have one here.

Cc1oc2ccc(OCc3ccc(F)cc3Cl)cc2c1C(=O)O	Lipid droplet 57 | Lipid drop inh inactive | AML12 tox img inactive
COc1ccc(C(=O)O/N=C(\N)c2ccccn2)cc1	Lipid droplet 66 | Lipid drop inh inactive | AML12 tox img inactive
CCn1cc(C(=O)NCCCN(CC(C)C)CC(C)C)c(=O)c2cc(S(=O)(=O)N(C)C3CCCCC3)ccc21	Lipid droplet 69 | Lipid drop inh inactive | AML12 tox img inactive
CCOc1ccc(CCNC(=O)CCNC(=O)c2ccccc2Cl)cc1OCC	Lipid droplet 67.7 | Lipid drop inh 88.0 | AML12 tox img inactive | AML12 tox conf inactive
O=C(CNc1cccc(C(F)(F)F)c1)Nc1cccc(S(=O)(=O)N2CCCC2)c1	none (no result: Lipid droplet, NS3 helicase inh, core dimer inh)
CCOc1nc(-c2ccncc2)nc2ccccc12	Lipid droplet 53 | Lipid drop inh inactive | AML12 tox img inactive
Cc1nn(-c2ccc([N+](=O)[O-])cc2)c2c1C(c1cccc(Br)c1)N1C(=N2)C(=O)Nc2ccccc21 (stereo not drawn)	Lipid droplet 118 | Lipid drop inh 82 | AML12 tox img inactive | AML12 tox conf inactive
C=C(C)C1CC=C(C)/C(=N/Nc2ccccc2[N+](=O)[O-])C1 (stereo not drawn)	Lipid droplet 78.2 | Lipid drop inh 114.7 | AML12 tox img inactive | AML12 tox conf inactive
CCOc1ccccc1NC(=O)CCCNC(=O)c1ccc(Cl)cc1	Lipid droplet 73 | Lipid drop inh 78 | AML12 tox img inactive | AML12 tox conf inactive
CCN(CC)c1ccc(/C=C2\CCC(/C=C(\C#N)C(=O)Nc3ccccc3F)=C2N2CCOCC2)cc1	Lipid droplet 101 (no result: core dimer inh) | Lipid drop inh 96 | AML12 tox img inactive | AML12 tox conf inactive
CCCc1cc(N2CCCC2)n2nc(C)c(-c3ccccc3)c2n1	Lipid droplet 60 | Lipid drop inh 99 | AML12 tox img inactive | AML12 tox conf inactive
COc1ccc(OC)c(NC(=O)CCCNC(=O)c2ccc(Cl)cc2)c1	Lipid droplet 58 | Lipid drop inh 73 | AML12 tox img inactive | AML12 tox conf inactive
COc1cc2c(cc1OC)C1CCc3cc4c(cc3C1N=C2)OCO4 (stereo not drawn)	none (no result: Lipid droplet, NS3 helicase inh, core dimer inh)
COc1cc2c(cc1OC)CN(CC(=O)Nc1ccc(C)c(C)c1)CC2	Lipid droplet 55.8 | Lipid drop inh inactive | AML12 tox img inactive
O=C(NC1CCCCC1)c1[nH]c(C(F)(F)F)nc1-c1ccccc1	none (no result: Lipid droplet, NS3 helicase inh, core dimer inh)
CCOc1ccccc1NC(=O)CCCNC(=O)Cn1cnc2sc(C)c(C)c2c1=O	Lipid droplet 59 | Lipid drop inh inactive | AML12 tox img inactive | AML12 tox conf inactive
CCOC(=O)c1ccc(NC(=O)CSc2nc3c(c(=O)n2-c2ccccc2OC)SCC3)cc1	Lipid droplet 87.0 (no result: NS3 helicase inh) | Lipid drop inh 105.3 | AML12 tox img inactive | AML12 tox conf inactive
Cc1ccc(NC(=O)Nc2cccs2)cc1	none
O=S(=O)(NCc1ccccc1F)NCc1ccccc1F	none
CC(C)Oc1ccc(C(=O)OC(C)C(=O)NC2CCCCC2C)cc1 (stereo not drawn)	Lipid droplet 52 | Lipid drop inh 102 | AML12 tox img inactive | AML12 tox conf inactive
C=CCN(C(=O)c1csnn1)C(C(=O)NCc1ccccc1)c1ccccc1F (stereo not drawn)	Lipid droplet 51 | Lipid drop inh inactive | AML12 tox img inactive | AML12 tox conf inactive
CCc1ccc(C(CC(=O)c2ccc(Cl)cc2)C(=O)O)cc1 (stereo not drawn)	none (no result: Lipid droplet)
CC(C)(C)c1ccc(C(=O)CCC(=O)OCC(=O)NCCc2ccc(S(N)(=O)=O)cc2)cc1	none (no result: Lipid droplet, NS3 helicase inh, core dimer inh)
CCN(CC)S(=O)(=O)c1cc(C(=O)Nc2ccncc2)ccc1Cl	none (no result: Lipid droplet)
CCOc1ccc(NS(=O)(=O)c2ccc(C(=O)N(CC)CC(=O)NCc3cccs3)cc2)cc1	Lipid droplet 78 | Lipid drop inh 98 | AML12 tox img inactive | AML12 tox conf inactive
CCCc1nn(C)c(C(=O)Nc2ccccc2)c1Cl	none
Cc1cc(Cl)ccc1Oc1ccc(C(N)=O)cc1[N+](=O)[O-]	none
Cc1c(NC(=O)CSc2nc3ccccc3c(=O)n2C(C)C)c(=O)n(-c2ccccc2)n1C	none (no result: Lipid droplet, NS3 helicase inh, core dimer inh)
CCCCn1c(N)c(N(CCC(C)C)C(=O)c2c(CC)noc2C)c(=O)[nH]c1=O	none (no result: Lipid droplet, NS3 helicase inh, core dimer inh)
CCc1ccc(N(C(=O)CNC(=O)c2cccs2)C(C(=O)NC(C)(C)C)c2cc(OC)c(OC)c(OC)c2)cc1 (stereo not drawn)	none (no result: Lipid droplet)
O=C(Nc1c(Cl)cc(Cl)cc1C(=O)NCc1cccnc1)c1ccc(Cl)cc1Cl	none (no result: Lipid droplet)
O=C(NCCc1ccccc1)c1oc2ccccc2c1COc1ccccc1	Lipid droplet 64.5 | Lipid drop inh 86.5 | AML12 tox img inactive | AML12 tox conf inactive
CCN(CC)CCCNC(=O)c1cn(CC)c2ccc(S(=O)(=O)N(C)C3CCCCC3)cc2c1=O	none
C/C(N)=C(/C#N)C(=O)CSc1nnc(Nc2cccc(C)c2)s1	Lipid droplet 78 | Lipid drop inh 99 | AML12 tox img inactive | AML12 tox conf inactive
O=C(Nc1ccc(Cl)cc1C(=O)NCc1cccnc1)c1ccc(Cl)cc1Cl	Lipid droplet 65.9 | Lipid drop inh 87.8 | AML12 tox img inactive
CCS(=O)(=O)N1CCN(c2ccc([N+](=O)[O-])c(NCc3cccnc3)c2)CC1	Lipid droplet 59.4 | Lipid drop inh inactive | AML12 tox img inactive
CCN1CCN(c2cc(C(C)C)nc3c(-c4ccccc4)c(C)nn23)CC1	Lipid droplet 55 | Lipid drop inh inactive | AML12 tox img inactive
CC(=O)c1ccc(OC(C)C(=O)NC2CCCCC2C)cc1 (stereo not drawn)	none (no result: Lipid droplet, NS3 helicase inh, core dimer inh)
O=C(Nc1ccc(C(O)c2ccccc2)cc1)[C@H]1C[C@H](O)[C@@H](CO)O1 (stereo partly drawn)	none (no result: Lipid droplet, NS3 helicase inh, core dimer inh)
O=C(NCc1ccccc1)C(c1ccccc1F)N(C(=O)c1csnn1)C1CCCC1 (stereo not drawn)	Lipid droplet 71 | Lipid drop inh 92 | AML12 tox img inactive | AML12 tox conf inactive
CCOc1ccc(CCNC(=O)c2cc(C)nc3ccccc23)cc1OCC	Lipid droplet 62.2 | Lipid drop inh 70.8 | AML12 tox img inactive | AML12 tox conf inactive

High-throughput results: PubChem, several laboratories
